Source: ChEMBL document CHEMBL1150693, “Structures of new dammarane-type Triterpene Saponins from the flower buds of Panax notoginseng and hepatoprotective effects of principal Ginseng Saponins” (2003)

What was measured:
Assay type in all cases: functional
Settings in all cases: route intraperitoneal
[1] = system: Mus musculus; test: Hepatoprotective activity against D-galactosamine/LPS-induced liver injury in ddY mouse assessed as inhibition of serum aspartate transaminase level at 100 mg/kg, ip administered 1 hr before D-galactosamine/LPS challenge by Reitman-Frankel method
Outline: (§1)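 Male ddY mice (about 25-27 g) fasted 20 h; liver injury induced by i.p. D-GalN (350 mg/kg) plus LPS (10 µg/kg, Salmonella enteritidis) in saline. Test sample given i.p. 1 h before challenge. Blood taken from infraorbital venous plexus 10 h after D-GalN/LPS; sALT and sAST measured by Reitman-Frankel method (Karmen units). Mean ± SEM; one-way ANOVA with Dunnett's test.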

[2] = system: Mus musculus; test: Hepatoprotective activity against D-galactosamine/LPS-induced liver injury in ddY mouse assessed as inhibition of serum alanine transaminase level at 100 mg/kg, ip administered 1 hr before D-galactosamine/LPS challenge by Reitman-Frankel method; outline: as §1
[3] = system: Mus musculus; test: Hepatoprotective activity against D-galactosamine/LPS-induced liver injury in ddY mouse assessed as inhibition of serum alanine transaminase level at 50 mg/kg, ip administered 1 hr before D-galactosamine/LPS challenge by Reitman-Frankel method; outline: as §1
[4] = system: Mus musculus; test: Hepatoprotective activity against D-galactosamine/LPS-induced liver injury in ddY mouse assessed as inhibition of serum aspartate transaminase level at 50 mg/kg, ip administered 1 hr before D-galactosamine/LPS challenge by Reitman-Frankel method; outline: as §1
[5] = system: Mus musculus; test: Hepatoprotective activity against D-galactosamine/LPS-induced liver injury in ddY mouse assessed as inhibition of serum alanine transaminase level at 20 mg/kg, ip administered 1 hr before D-galactosamine/LPS challenge by Reitman-Frankel method
Outline: (§2)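 Male ddY mice (about 25-27 g) fasted 20 h; liver injury induced by ip D-GalN (350 mg/kg) plus LPS (10 µg/kg, Salmonella enteritidis) in saline. Sample given ip 1 h before D-GalN/LPS. Blood drawn from infraorbital venous plexus 10 h after challenge; sALT and sAST measured by Reitman-Frankel kit, in Karmen units; % inhibition reported. Means ± SEM; one-way ANOVA with Dunnett's test.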

[6] = system: Mus musculus; test: Hepatoprotective activity against D-galactosamine/LPS-induced liver injury in ddY mouse assessed as inhibition of serum aspartate transaminase level at 20 mg/kg, ip administered 1 hr before D-galactosamine/LPS challenge by Reitman-Frankel method; outline: as §2

SMILES | inhibition in vivo at 100 mg/kg [1] [%] | inhibition in vivo at 100 mg/kg [2] [%] | inhibition in vivo at 50 mg/kg [3] [%] | inhibition in vivo at 50 mg/kg [4] [%] | inhibition in vivo at 20 mg/kg [5] [%] | inhibition in vivo at 20 mg/kg [6] [%]
CC(C)=CCC[C@](C)(O[C@@H]1O[C@H](CO)[C@@H](O)[C@H](O)[C@H]1O)[C@H]1CC[C@]2(C)[C@@H]1[C@H](O)C[C@@H]1[C@@]3(C)CC[C@H](O)C(C)(C)[C@@H]3[C@@H](O[C@@H]3O[C@H](CO)[C@@H](O)[C@H](O)[C@H]3O[C@@H]3O[C@H](CO)[C@@H](O)[C@H](O)[C@H]3O)C[C@]12C | 40 | 34 |  |  |  | 
CC(C)=CCC[C@](C)(O[C@@H]1O[C@H](CO[C@@H]2O[C@H](CO)[C@@H](O)[C@H](O)[C@H]2O)[C@@H](O)[C@H](O)[C@H]1O)[C@H]1CC[C@]2(C)[C@@H]1[C@H](O)C[C@@H]1[C@@]3(C)CC[C@H](O[C@@H]4O[C@H](CO)[C@@H](O)[C@H](O)[C@H]4O[C@@H]4O[C@H](CO)[C@@H](O)[C@H](O)[C@H]4O)C(C)(C)[C@@H]3CC[C@]12C [GINSENOSIDE RB1] | 40 | 33 |  |  |  | 
CC(C)=CCC[C@](C)(O[C@@H]1O[C@H](CO[C@@H]2OC[C@@H](O)[C@H](O)[C@H]2O)[C@@H](O)[C@H](O)[C@H]1O)[C@H]1CC[C@]2(C)[C@@H]1[C@H](O)C[C@@H]1[C@@]3(C)CC[C@H](O[C@@H]4O[C@H](CO)[C@@H](O)[C@H](O)[C@H]4O[C@@H]4O[C@H](CO)[C@@H](O)[C@H](O)[C@H]4O)C(C)(C)[C@@H]3CC[C@]12C [GINSENOSIDE RB3] | 80 | 91 | 77 | 72 |  | 
CC(C)=CCC[C@](C)(O[C@@H]1O[C@H](CO[C@@H]2O[C@@H](CO)[C@H](O)[C@H]2O)[C@@H](O)[C@H](O)[C@H]1O)[C@H]1CC[C@]2(C)[C@@H]1[C@H](O)C[C@@H]1[C@@]3(C)CC[C@H](O[C@@H]4O[C@H](CO)[C@@H](O)[C@H](O)[C@H]4O[C@@H]4O[C@H](CO)[C@@H](O)[C@H](O)[C@H]4O)C(C)(C)[C@@H]3CC[C@]12C [GINSENOSIDE RC] | 87 | 89 | 77 | 80 |  | 
CC(C)=CCC[C@](C)(O[C@@H]1O[C@H](CO)[C@@H](O)[C@H](O)[C@H]1O)[C@H]1CC[C@]2(C)[C@@H]1[C@H](O)C[C@@H]1[C@@]3(C)CC[C@H](O[C@@H]4O[C@H](CO)[C@@H](O)[C@H](O)[C@H]4O[C@@H]4O[C@H](CO)[C@@H](O)[C@H](O)[C@H]4O)C(C)(C)[C@@H]3CC[C@]12C [GINSENOSIDE RD] | 93 | 97 |  |  |  | 
CC(C)=CCC[C@](C)(O[C@@H]1O[C@H](CO)[C@@H](O)[C@H](O)[C@H]1O)[C@H]1CC[C@]2(C)[C@@H]1[C@H](O)C[C@@H]1[C@@]3(C)CC[C@H](O)C(C)(C)[C@@H]3[C@@H](O[C@@H]3O[C@H](CO)[C@@H](O)[C@H](O)[C@H]3O[C@@H]3O[C@@H](C)[C@H](O)[C@@H](O)[C@H]3O)C[C@]12C [GINSENOSIDE RE] | 90 | 92 |  |  |  | 
CC(C)=CCC[C@](C)(O[C@@H]1O[C@H](CO)[C@@H](O)[C@H](O)[C@H]1O)[C@H]1CC[C@]2(C)[C@@H]1[C@H](O)C[C@@H]1[C@@]3(C)CC[C@H](O)C(C)(C)[C@@H]3[C@@H](O[C@@H]3O[C@H](CO)[C@@H](O)[C@H](O)[C@H]3O)C[C@]12C [GINSENOSIDE RG1] | 12 | 30 |  |  |  | 
CC(C)=CCC[C@](C)(O)[C@H]1CC[C@]2(C)[C@@H]1[C@H](O)C[C@@H]1[C@@]3(C)CC[C@H](O)C(C)(C)[C@@H]3[C@@H](O[C@@H]3O[C@H](CO)[C@@H](O)[C@H](O)[C@H]3O)C[C@]12C [GINSENOSIDE RH1] | 90 | 93 |  |  |  | 
CC(C)=CCC[C@](C)(O[C@@H]1O[C@H](CO[C@@H]2O[C@H](CO)[C@@H](O)[C@H](O)[C@H]2O)[C@@H](O)[C@H](O)[C@H]1O)[C@H]1CC[C@]2(C)[C@@H]1[C@H](O)C[C@@H]1[C@@]3(C)CC[C@H](O[C@@H]4O[C@H](CO)[C@@H](O)[C@H](O)[C@H]4O)C(C)(C)[C@@H]3CC[C@]12C [GYPENOSIDE XVII] | 91 | 95 |  |  |  | 
C[C@]12CCC(=O)C=C1CC[C@@H]1[C@@H]2[C@@H](O)C[C@@]2(C)[C@H]1CC[C@]2(O)C(=O)CO [HYDROCORTISONE] |  |  |  |  | 99 | 97
CC(C)=CCC[C@](C)(O[C@@H]1O[C@H](CO)[C@@H](O)[C@H](O)[C@H]1O)[C@H]1CC[C@]2(C)[C@@H]1[C@H](O)C[C@@H]1[C@@]3(C)CC[C@H](O)C(C)(C)[C@@H]3[C@@H](O[C@@H]3O[C@H](CO)[C@@H](O)[C@H](O)[C@H]3O[C@@H]3OC[C@@H](O)[C@H](O)[C@H]3O)C[C@]12C [NOTOGINSENOSIDE R1] | 89 | 87 |  |  |  | 
CC(C)=CCC[C@](C)(O[C@@H]1O[C@H](CO[C@@H]2O[C@H](CO)[C@@H](O)[C@H](O)[C@H]2O)[C@@H](O)[C@H](O)[C@H]1O)[C@H]1CC[C@]2(C)[C@@H]1[C@H](O)C[C@@H]1[C@@]3(C)CC[C@H](O)C(C)(C)[C@@H]3[C@@H](O[C@@H]3O[C@H](CO)[C@@H](O)[C@H](O)[C@H]3O)C[C@]12C [notoginsenoside-R6] | 44 | 32 |  |  |  | 
